{"source": "ChEMBL document CHEMBL1806378", "about": "“Osteogenic constituents from Pterospermum acerifolium Willd. flowers” (Bioorg Med Chem Lett, 2011)", "key": {"Osteoblast [1]": {"test_system": "Osteoblast", "experiment": "Induction of osteogenesis in rat calvaria-derived primary osteoblasts assessed as increase in ALP activity after 48 hrs by bradford assay relative to control", "assay_type": "functional, cell-based", "in_short": "(§1)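 Primary rat calvarial osteoblasts (2 × 10^3 cells) seeded and exposed to graded compound concentrations for 48 h; BMP-2 as positive control, vehicle as control. ALP measured with p-nitrophenylphosphate substrate, read at 405 nm, normalized to total protein by Bradford assay. Three independent experiments, six replicates per point; mean ± SEM, one-way ANOVA versus control.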"}, "Osteoblast [2]": {"test_system": "Osteoblast", "experiment": "Induction of osteogenesis in rat calvaria-derived primary osteoblasts assessed as increase in ALP activity at 10 pM after 48 hrs by bradford assay relative to control", "assay_type": "functional, cell-based", "in_short": "as §1"}, "Osteoblast [3]": {"test_system": "Osteoblast", "experiment": "Induction of osteogenesis in rat calvaria-derived primary osteoblasts assessed as increase in BMP2 mRNA level at 100 pM after 48 hrs by quantitative PCR analysis", "assay_type": "functional, cell-based", "in_short": "(§2)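 Primary rat calvarial osteoblasts treated 48 h at 100 pM; BMP-2, Col1 and runx2 transcript levels quantified by qPCR (optimized protocol). Four independent experiments in triplicate per treatment point; mean ± SEM compared with control.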"}, "Osteoblast [4]": {"test_system": "Osteoblast", "experiment": "Induction of osteogenesis in rat calvaria-derived primary osteoblasts assessed as increase in ALP activity at 100 pM after 48 hrs by bradford assay relative to control", "assay_type": "functional, cell-based", "in_short": "as §1"}, "[5]": {"experiment": "Cytotoxicity against rat calvaria-derived primary osteoblasts assessed as cell viability by MTT assay", "assay_type": "cell-based", "settings": "osteoblast"}, "Bone marrow cell": {"test_system": "Bone marrow cell", "experiment": "Induction of mineralization in rat femur-derived bone marrow cells at 100 pM after 21 days by Alizarin Red S staining", "assay_type": "functional, cell-based", "in_short": "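Rat bone marrow cells (2 × 10^5) seeded and incubated 21 days with 100 pM compound; cells fixed, stained with alizarin red-S, dye extracted and optical density measured colorimetrically. Four independent experiments in triplicate; mean ± SEM versus control.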"}, "Osteoblast [6]": {"test_system": "Osteoblast", "experiment": "Induction of osteogenesis in rat calvaria-derived primary osteoblasts assessed as increase in Col1 mRNA level at 100 pM after 48 hrs by quantitative PCR analysis", "assay_type": "functional, cell-based", "in_short": "as §2"}, "Osteoblast [7]": {"test_system": "Osteoblast", "experiment": "Induction of osteogenesis in rat calvaria-derived primary osteoblasts assessed as increase in runx2 mRNA level at 100 pM after 48 hrs by quantitative PCR analysis", "assay_type": "functional, cell-based", "in_short": "as §2"}, "Osteoblast [8]": {"test_system": "Osteoblast", "experiment": "Induction of osteogenesis in rat calvaria-derived primary osteoblasts assessed as increase in ALP activity at 1 nM to 1 uM after 48 hrs by bradford assay relative to control", "assay_type": "functional, cell-based", "in_short": "as §1"}}, "note": "Active and inactive are the calls of the source. The calls are words filed in the database; no cut-off is given here."}
{"compound": "C=C[C@@](C)(CCC=C(C)C)O[C@@H]1O[C@H](CO[C@@H]2O[C@@H](C)[C@H](O)[C@@H](O)[C@H]2O)[C@@H](O)[C@H](O)[C@H]1O", "values": [{"measurement": "Activity", "setting": "Osteoblast [1]", "result": "inactive"}]}
{"compound": "CC1=CC(=O)CC(C)(C)[C@H]1/C=C/[C@H](C)O[C@@H]1O[C@H](CO)[C@@H](O)[C@H](O)[C@H]1O", "values": [{"measurement": "Activity", "setting": "Osteoblast [1]", "result": "inactive"}]}
{"compound": "C[C@@H]1O[C@@H](O[C@H]2[C@H](Oc3cc(O)c4c(=O)cc(-c5ccc(O)c(O)c5)oc4c3)O[C@H](CO)[C@@H](O)[C@@H]2O)[C@H](O)[C@H](O)[C@H]1O", "values": [{"measurement": "Activity", "setting": "Osteoblast [1]", "result": "inactive"}]}
{"compound": "O=c1cc(-c2ccc(O)c(O)c2)oc2cc(O[C@@H]3O[C@H](CO)[C@@H](O)[C@H](O)[C@H]3O)cc(O)c12", "values": [{"measurement": "Activity", "setting": "Osteoblast [1]", "result": "inactive"}]}
{"compound": "O=c1cc(-c2cccc(O)c2)oc2cc(O)c(O[C@@H]3O[C@H](CO)[C@@H](O)[C@H](O)[C@H]3O)c(O)c12", "values": [{"measurement": "Activity", "setting": "Osteoblast [1]", "result": "inactive"}]}
{"compound": "COc1cc(C(O)C(O)CO)ccc1Oc1ccc(-c2cc(=O)c3c(O)cc(O)cc3o2)cc1O", "note": "(centres undefined) [PTEROSPERMIN A]", "values": [{"measurement": "Activity", "setting": "Osteoblast [2]", "result": "Active"}, {"measurement": "Activity", "setting": "Osteoblast [3]", "result": "Active"}, {"measurement": "Activity", "setting": "Osteoblast [4]", "result": "Active"}, {"measurement": "Activity", "setting": "[5]", "result": "Non-toxic"}, {"measurement": "Activity", "setting": "Bone marrow cell", "result": "Active"}, {"measurement": "Activity", "setting": "Osteoblast [6]", "result": "Active"}, {"measurement": "Activity", "setting": "Osteoblast [7]", "result": "Active"}, {"measurement": "Activity", "setting": "Osteoblast [8]", "result": "inactive"}]}
{"compound": "O=C1OC(O)C=C1O", "note": "(centres undefined) [PTEROSPERMIN C]", "values": [{"measurement": "Activity", "setting": "Osteoblast [2]", "result": "Active"}, {"measurement": "Activity", "setting": "Osteoblast [3]", "result": "Active"}, {"measurement": "Activity", "setting": "Osteoblast [4]", "result": "Active"}, {"measurement": "Activity", "setting": "[5]", "result": "Non-toxic"}, {"measurement": "Activity", "setting": "Bone marrow cell", "result": "Active"}, {"measurement": "Activity", "setting": "Osteoblast [6]", "result": "Active"}, {"measurement": "Activity", "setting": "Osteoblast [7]", "result": "Active"}, {"measurement": "Activity", "setting": "Osteoblast [8]", "result": "inactive"}]}
{"compound": "O=C(/C=C/c1ccc(O)cc1)OC[C@H]1O[C@@H](Oc2c(-c3ccc(O)cc3)oc3cc(O)cc(O)c3c2=O)[C@H](O)[C@@H](O)[C@@H]1O", "note": "[TILIROSIDE]", "values": [{"measurement": "Activity", "setting": "Osteoblast [2]", "result": "Active"}, {"measurement": "Activity", "setting": "Osteoblast [3]", "result": "Active"}, {"measurement": "Activity", "setting": "Osteoblast [4]", "result": "Active"}, {"measurement": "Activity", "setting": "[5]", "result": "Non-toxic"}, {"measurement": "Activity", "setting": "Bone marrow cell", "result": "Active"}, {"measurement": "Activity", "setting": "Osteoblast [6]", "result": "Active"}, {"measurement": "Activity", "setting": "Osteoblast [7]", "result": "Active"}, {"measurement": "Activity", "setting": "Osteoblast [8]", "result": "inactive"}]}
